Results published in ChEMBL document CHEMBL4033786, “Discovery of Novel 1-Cyclopentenyl-3-phenylureas as Selective, Brain Penetrant, and Orally Bioavailable CXCR2 Antagonists” (J Med Chem, 2018).
Values after ≈ are worked out from the molar mass of the structure shown.

How the values were obtained:
[1] = target: T1, C-X-C chemokine receptor type 2 (Homo sapiens, UniProt P25025); assay: Antagonist activity at TEV protease cleavage site linked GAL4-VP16-fused recombinant human CXCR2 expressed in cells assessed as inhibition of […] human CXCL1-stimulated beta-arrestin recruitment by CCF4-AM-fluorescence based FRET assay; format: cell-based; conditions: read-out: pIC50 (converted)
T1 sequence (P25025 whole entry): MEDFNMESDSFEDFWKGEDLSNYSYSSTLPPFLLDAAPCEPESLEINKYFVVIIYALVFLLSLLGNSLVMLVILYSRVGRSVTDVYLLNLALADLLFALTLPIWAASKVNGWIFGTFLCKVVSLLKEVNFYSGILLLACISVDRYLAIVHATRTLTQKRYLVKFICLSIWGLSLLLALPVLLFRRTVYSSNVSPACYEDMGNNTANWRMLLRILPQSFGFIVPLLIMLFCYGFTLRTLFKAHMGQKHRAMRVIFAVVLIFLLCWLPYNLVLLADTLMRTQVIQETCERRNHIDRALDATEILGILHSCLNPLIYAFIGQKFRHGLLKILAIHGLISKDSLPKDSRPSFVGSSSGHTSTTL
Method in brief: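 Stable cell line expressing recombinant human CXCR2 linked to a TEV site and Gal4-VP16. Cells were starved 24 h at 37 °C, 5% CO2, then resuspended at ~200,000 cells/mL. They were given compound in DMSO (concentration-response), stimulated with 80 nM hCXCL1 and incubated overnight at 37 °C. CCF4-AM substrate was then added for 2 h at RT in the dark.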

[2] = Solubility of compound in fasted state simulated intestinal fluid measured after 4 hrs; format: physicochemical
Method in brief: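 Solubility in FaSSIF, read after 4 h incubation.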

[3] = Efflux ratio of passive permeability in MDCK2-MDR1 cells transduced with BacMam2-BCRP at 3 uM after 90 mins by Transwell assay; format: ADME, cell-based, Canis lupus familiaris, MDCK-MDR1; conditions: dog
Method in brief: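 MDCKII-MDR1 cells transduced with BacMam2-BCRP in Transwells. Compound at 3 μM was measured in duplicate, A→B and B→A, after 90 min, with and without 5 μM GF120918. ER = B→A/A→B permeability without inhibitor. System qualified with amprenavir and dantrolene ERs.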

[4] = Passive permeability in MDCK2-MDR1 cells transduced with BacMam2-BCRP at 3 uM after 90 mins by Transwell assay; format: ADME, cell-based, Canis lupus familiaris, MDCK-MDR1; conditions: dog; read-out: permeability
Method in brief: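 MDCKII-MDR1 cells transduced with BacMam2-BCRP and grown in Transwells. Compound at 3 μM, in duplicate, was incubated 90 min A→B (and B→A) with and without GF120918 (5 μM, dual P-gp/BCRP inhibitor). Passive permeability (Pexact, nm/s) was calculated by an equation from earlier work. The permeability ratio is A→B permeability with GF120918 over A→B permeability without it.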

[5] = target: T1, C-X-C chemokine receptor type 2; assay: Antagonist activity at CXCR2 in human whole blood assessed as inhibition of GROalpha-stimulated CD11b upregulation preincubated for 15 mins followed by GROalpha stimulation measured after 15 mins by FITC-staining based FACS analysis

Row | SMILES | IC50 [1] [nM] | solubility at 4 h [2] [µg/mL] | efflux ratio at 1.5 h, 3 µM [3] | Papp at 1.5 h, 3 µM [4] [×10⁻⁶ cm/s] | IC50 [5] [nM]
1 | COCC(C)S(=O)(=O)c1c(Cl)ccc(NC(=O)N[C@@H]2CCC=C2C)c1O (stereo not given in full) | 1.26 | 72 (≈ 179 µM) | 3.2 | 28.2 | 398
2 | CC(C)S(=O)(=O)c1c(Cl)ccc(NC(=O)Nc2cccc(F)c2Cl)c1O | 0.398 |  |  |  | 
3 | CC(C)S(=O)(=O)c1c(Cl)ccc(NC(=O)NC2CCCC2)c1O | 10 |  |  |  | 
4 | CC(C)S(=O)(=O)c1c(Cl)ccc(NC(=O)NC2CCCC2(C)C)c1O (racemic) | 158 |  |  |  | 
5 | CC1=CCC[C@H]1NC(=O)Nc1ccc(Cl)c(S(=O)(=O)C2CCN(CCF)CC2)c1O | 0.631 | 288 (≈ 625 µM) | 7.3 | 21.2 | 200
6 | CC(C)S(=O)(=O)c1c(Cl)ccc(NC(=O)NC2CCOCC2)c1O | 1260 |  |  |  | 
7 | CC1CCCCC1NC(=O)Nc1ccc(Cl)c(S(=O)(=O)C(C)C)c1O (racemic) | 316 |  |  |  | 
8 | O=C1CN(/N=C/c2ccc(-c3ccc([N+](=O)[O-])cc3)o2)C(O)=N1 [DANTROLENE] |  |  | > 5 |  | 
9 | CC1=CCC[C@H]1NC(=O)Nc1ccc(Cl)c(S(=O)(=O)C2CCN(C3CCC3)CC2)c1O | 0.398 | 491 (≈ 1050 µM) | 3.3 | 32 | 501
10 | CC(C)S(=O)(=O)c1c(Cl)ccc(NC(=O)NC2CCN(C)C2)c1O (racemic) | > 10000 |  |  |  | 
11 | CC(C)S(=O)(=O)c1c(Cl)ccc(NC(=O)NC2CCN(C)CC2)c1O | > 10000 |  |  |  | 
12 | CC1=CCCCC1NC(=O)Nc1ccc(Cl)c(S(=O)(=O)C(C)C)c1O (racemic) | 12.6 |  |  |  | 
13 | CC(C)S(=O)(=O)c1c(Cl)ccc(NC(=O)NC2CCC3CC32)c1O (stereo not given) | 25.1 |  |  |  | 
14 | CO[C@@H]1CCC[C@H]1NC(=O)Nc1ccc(Cl)c(S(=O)(=O)C(C)C)c1O (racemic) | 251 |  |  |  | 
15 | CCC1CCCC1NC(=O)Nc1ccc(Cl)c(S(=O)(=O)C(C)C)c1O (racemic) | 63.1 |  |  |  | 
16 | CC1CCC(NC(=O)Nc2ccc(Cl)c(S(=O)(=O)C(C)C)c2O)C1 (racemic) | 200 |  |  |  | 

Row | SMILES | IC50 [1] [nM] | solubility at 4 h [2] [µg/mL] | efflux ratio at 1.5 h, 3 µM [3] | Papp at 1.5 h, 3 µM [4] [×10⁻⁶ cm/s] | IC50 [5] [nM]
17 | CC1CCCC1NC(=O)Nc1ccc(Cl)c(S(=O)(=O)C(C)C)c1O (racemic) | 10 |  |  |  | 
18 | CC1=C(F)CCC1NC(=O)Nc1ccc(Cl)c(S(=O)(=O)C(C)C)c1O (racemic) | 1.58 |  |  |  | 
19 | CC(C)S(=O)(=O)c1c(Cl)ccc(NC(=O)NC2CCC=C2C(F)(F)F)c1O (racemic) | 25.1 |  |  |  | 
20 | CC(C)S(=O)(=O)c1c(Cl)ccc(NC(=O)NC2C=CCC2)c1O (racemic) | 6.31 |  |  |  | 
21 | CC(C)S(=O)(=O)c1c(Cl)ccc(NC(=O)NC2CCCC23CC3)c1O (racemic) | 39.8 |  |  |  | 
22 | CC1=CCC[C@H]1NC(=O)Nc1ccc(Cl)c(S(=O)(=O)C(C)(C)CN(C)C)c1O | 126 | 395 (≈ 920 µM) |  |  | 
23 | CC(C)S(=O)(=O)c1c(Cl)ccc(NC(=O)NC2CCCCC2)c1O | 50.1 |  |  |  | 
24 | CC(C)CN(C[C@@H](O)[C@H](Cc1ccccc1)NC(=O)O[C@H]1CCOC1)S(=O)(=O)c1ccc(N)cc1 |  |  | > 12 |  | 
25 | CC(C)S(=O)(=O)c1c(Cl)ccc(NC(=O)NC2CCCOC2)c1O (racemic) | 631 |  |  |  | 
26 | CC(C)S(=O)(=O)c1c(Cl)ccc(NC(=O)NC2C=CCCC2)c1O (racemic) | 10 |  |  |  | 
27 | CC1=CCC[C@H]1NC(=O)Nc1ccc(Cl)c(S(=O)(=O)C2(C)CCN(C3CCC3)CC2)c1O | 3.98 | 139 (≈ 289 µM) |  |  | 
28 | CC1=CCC[C@H]1NC(=O)Nc1ccc(Cl)c(S(=O)(=O)C2(CCF)CCOCC2)c1O | 31.6 | 26.7 (≈ 57.9 µM) | 10.8 | 33.7 | 
29 | CC1=CCC[C@H]1NC(=O)Nc1ccc(Cl)c(S(=O)(=O)C2CCN(CC(F)(F)F)CC2)c1O | 316 |  |  |  | 
30 | COC1CCCCC1NC(=O)Nc1ccc(Cl)c(S(=O)(=O)C(C)C)c1O (racemic) | 1580 |  |  |  | 
31 | CC1=C(Cl)CCC1NC(=O)Nc1ccc(Cl)c(S(=O)(=O)C(C)C)c1O (racemic) | 3.16 |  |  |  | 

Continued, values first:

Row | IC50 [1] [nM] | solubility at 4 h [2] [µg/mL] | efflux ratio at 1.5 h, 3 µM [3] | Papp at 1.5 h, 3 µM [4] [×10⁻⁶ cm/s] | IC50 [5] [nM] | SMILES
32 | 100 |  |  |  |  | O=C(Nc1ccc(Cl)c(S(=O)(=O)C2(F)CCOCC2)c1O)N[C@H]1CCC=C1Cl
33 | 0.794 | 39 (≈ 93.1 µM) | 7 | 28.1 |  | CC1=CCC[C@H]1NC(=O)Nc1ccc(Cl)c(S(=O)(=O)C2(F)CCOC2)c1O (stereo not given in full)
34 | 501 |  |  |  |  | CC(C)(CO)S(=O)(=O)c1c(Cl)ccc(NC(=O)N[C@H]2CCC=C2Cl)c1O
35 | 2 | 4.1 (≈ 9.56 µM) | 3.4 | 26.7 | 200 | CC1=CCC[C@H]1NC(=O)Nc1ccc(Cl)c(S(=O)(=O)C2(C)CCCOC2)c1O (stereo not given in full)
36 | 2.51 | 59 (≈ 123 µM) | 9.4 | 17.7 |  | CC1=CCC[C@H]1NC(=O)Nc1ccc(Cl)c(S(=O)(=O)C2CCN(CC(F)F)CC2)c1O
37 | 1.26 | 33.2 (≈ 80 µM) | 3.8 | 31.8 | 126 | CC1=CCC[C@H]1NC(=O)Nc1ccc(Cl)c(S(=O)(=O)C2(C)CCOC2)c1O (stereo not given in full)
38 | 0.2 | 3.3 (≈ 7.62 µM) | 6.2 | 32.3 | 63.1 | CC1=CCC[C@H]1NC(=O)Nc1ccc(Cl)c(S(=O)(=O)C2(F)CCOCC2)c1O
39 | 0.501 |  |  |  |  | O=C(Nc1ccc(Cl)c(S(=O)(=O)C2(F)CCOCC2)c1O)N[C@@H]1CCC=C1Cl
40 | 79.4 |  |  |  |  | CC(C)(CCO)S(=O)(=O)c1c(Cl)ccc(NC(=O)N[C@H]2CCC=C2Cl)c1O
41 | 10 |  |  |  |  | CC(C)S(=O)(=O)c1c(Cl)ccc(NC(=O)NC2CCCC=C2Cl)c1O (racemic)
42 | 1 | 127 (≈ 297 µM) | 25.5 | 12.4 |  | CC1=CCC[C@H]1NC(=O)Nc1ccc(Cl)c(S(=O)(=O)C2CC3(COC3)C2)c1O
43 | 2510 |  |  |  |  | O=C(Nc1ccc(Cl)c(S(=O)(=O)C2COC2)c1O)N[C@H]1CCC=C1Cl
44 | 1 |  |  |  |  | CC(C)S(=O)(=O)c1c(Cl)ccc(NC(=O)NC2CCC=C2Cl)c1O (racemic)
45 | 3.98 |  |  |  |  | CC(C)(CO)S(=O)(=O)c1c(Cl)ccc(NC(=O)N[C@@H]2CCC=C2Cl)c1O
46 | 0.251 | 7 (≈ 16.3 µM) | 3.2 | 29.6 |  | CC1=CCC[C@H]1NC(=O)Nc1ccc(Cl)c(S(=O)(=O)C(C)(C)C2COC2)c1O
47 | 0.398 |  |  |  |  | CC1=CCCC1NC(=O)Nc1ccc(Cl)c(S(=O)(=O)C(C)C)c1O (racemic)
48 | 316 |  |  |  |  | O=C(Nc1ccc(Cl)c(S(=O)(=O)C2COC2)c1O)N[C@@H]1CCC=C1Cl
49 | 0.251 |  |  |  |  | CC(C)(CCO)S(=O)(=O)c1c(Cl)ccc(NC(=O)N[C@@H]2CCC=C2Cl)c1O
50 | 10 |  |  |  |  | CC(C)S(=O)(=O)c1c(Cl)ccc(NC(=O)NC2CCC=C2F)c1O (racemic)
51 | 0.251 | 15.1 (≈ 36.4 µM) | 26.8 | 7.2 |  | CC1=CCC[C@H]1NC(=O)Nc1ccc(Cl)c(S(=O)(=O)[C@@H]2CC[C@@H](O)C2)c1O
